{
  "source": "ChEMBL document CHEMBL1153585",
  "about": "“Evaluation of in vivo wound-healing potential of 2-[4-(2,4-dimethoxy-benzoyl)-phenoxy]-1-[4-(3-piperidin-4-yl-propyl)-piperidin-1-yl]-ethanone derivatives” (2009)",
  "key": {"[1]": {"system": "Rattus norvegicus", "test": "Wound healing activity in po dosed Swiss albino rat dead space wound model assessed as granuloma epithelialization and collagenation", "format": "functional, organism-based"}, "[2]": {"system": "Rattus norvegicus", "test": "Wound healing activity in po dosed Swiss albino rat dead space wound model assessed as wet weight of granulation tissue per 100 gm after 24 hrs", "format": "functional", "method_in_brief": "(§1)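 Oral dosing by feeding tube of a 4 mg/mL suspension in 1% (w/v) Tween-80, prepared fresh. Ten groups of four animals: untreated control, a 0.2% (w/w) nitrofurazone ointment reference, and eight test groups. Granulation tissue was weighed wet and dry, and its breaking strength was measured. Values are mean ± SE of 4 animals, analysed by one-way ANOVA with Tukey's test against control.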"}, "[3]": {"system": "Rattus norvegicus", "test": "Wound healing activity in po dosed Swiss albino rat dead space wound model assessed as dry weight of granulation tissue per 100 gm after 24 hrs", "format": "functional", "method_in_brief": "as §1"}, "[4]": {"system": "Rattus norvegicus", "test": "Wound healing activity in po dosed Swiss albino rat dead space wound model assessed as skin breaking strength after 10 days", "format": "functional", "method_in_brief": "as §1"}, "[5]": {"system": "Rattus norvegicus", "test": "Wound healing activity in po dosed Swiss albino rat incision wound model assessed as skin breaking strength after 10 days", "format": "functional"}, "[6]": {"system": "Rattus norvegicus", "test": "Wound healing activity in po dosed Swiss albino rat incision wound model assessed as increase in dry weight of granulation tissue after 24 hrs", "format": "functional, organism-based"}, "[7]": {"system": "Rattus norvegicus", "test": "Wound healing activity in po dosed Swiss albino rat incision wound model assessed as increase in wet weight of granulation tissue after 24 hrs", "format": "functional, organism-based"}},
  "note": "Activity calls are given as the source filed them. The rule behind the calls is not given here.",
  "data": [
    {"smiles": "COc1ccc(C(=O)c2ccc(OCC(=O)N3CCC(CCCC4CCN(C(=O)Nc5ccccc5Cl)CC4)CC3)cc2)c(OC)c1", "values": [
      {"measurement": "Activity", "setting": "[1]", "value": "Active"},
      {"measurement": "Activity", "setting": "[2]", "value": 104.85, "unit": "mg"},
      {"measurement": "Activity", "setting": "[3]", "value": 21.01, "unit": "mg"},
      {"measurement": "Activity", "setting": "[4]", "value": 541.82, "unit": "g"},
      {"measurement": "Activity", "setting": "[5]", "value": 605.49, "unit": "g"}
    ]},
    {"smiles": "COc1ccc(C(=O)c2ccc(OCC(=O)N3CCC(CCCC4CCN(C(=O)Nc5ccc(Cl)cc5Cl)CC4)CC3)cc2)c(OC)c1", "values": [
      {"measurement": "Activity", "setting": "[2]", "value": 79, "unit": "mg"},
      {"measurement": "Activity", "setting": "[3]", "value": 17.81, "unit": "mg"},
      {"measurement": "Activity", "setting": "[4]", "value": 361.6, "unit": "g"},
      {"measurement": "Activity", "setting": "[5]", "value": 445.12, "unit": "g"}
    ]},
    {"smiles": "COc1ccc(NC(=O)N2CCC(CCCC3CCN(C(=O)COc4ccc(C(=O)c5ccc(OC)cc5OC)cc4)CC3)CC2)cc1", "values": [
      {"measurement": "Activity", "setting": "[2]", "value": 112.48, "unit": "mg"},
      {"measurement": "Activity", "setting": "[3]", "value": 21.59, "unit": "mg"},
      {"measurement": "Activity", "setting": "[4]", "value": 414.19, "unit": "g"},
      {"measurement": "Activity", "setting": "[5]", "value": 503.89, "unit": "g"}
    ]},
    {"smiles": "COc1ccc(C(=O)c2ccc(OCC(=O)N3CCC(CCCC4CCN(C(=S)Nc5ccc(F)cc5)CC4)CC3)cc2)c(OC)c1", "values": [
      {"measurement": "Activity", "setting": "[6]", "value": "Active"},
      {"measurement": "Activity", "setting": "[1]", "value": "Active"},
      {"measurement": "Activity", "setting": "[2]", "value": 122.94, "unit": "mg"},
      {"measurement": "Activity", "setting": "[3]", "value": 26.27, "unit": "mg"},
      {"measurement": "Activity", "setting": "[4]", "value": 645.69, "unit": "g"},
      {"measurement": "Activity", "setting": "[5]", "value": 760.88, "unit": "g"},
      {"measurement": "Activity", "setting": "[7]", "value": "Active"}
    ]},
    {"smiles": "NC(=O)N/N=C/c1ccc([N+](=O)[O-])o1", "note": "[NITROFURAZONE]", "values": [
      {"measurement": "Activity", "setting": "[5]", "value": 875, "unit": "g"}
    ]},
    {"smiles": "COc1ccc(C(=O)c2ccc(OCC(=O)N3CCC(CCCC4CCN(C(=S)Nc5ccc(Cl)cc5Cl)CC4)CC3)cc2)c(OC)c1", "values": [
      {"measurement": "Activity", "setting": "[2]", "value": 88.02, "unit": "mg"},
      {"measurement": "Activity", "setting": "[3]", "value": 21.02, "unit": "mg"},
      {"measurement": "Activity", "setting": "[4]", "value": 619.15, "unit": "g"},
      {"measurement": "Activity", "setting": "[5]", "value": 612.5, "unit": "g"}
    ]},
    {"smiles": "COc1ccc(NC(=S)N2CCC(CCCC3CCN(C(=O)COc4ccc(C(=O)c5ccc(OC)cc5OC)cc4)CC3)CC2)cc1", "values": [
      {"measurement": "Activity", "setting": "[2]", "value": 80.54, "unit": "mg"},
      {"measurement": "Activity", "setting": "[3]", "value": 12.36, "unit": "mg"},
      {"measurement": "Activity", "setting": "[4]", "value": 355.42, "unit": "g"},
      {"measurement": "Activity", "setting": "[5]", "value": 675, "unit": "g"}
    ]},
    {"smiles": "COc1ccc(C(=O)c2ccc(OCC(=O)N3CCC(CCCC4CCN(C(=O)Nc5ccc(F)cc5)CC4)CC3)cc2)c(OC)c1", "values": [
      {"measurement": "Activity", "setting": "[2]", "value": 91.31, "unit": "mg"},
      {"measurement": "Activity", "setting": "[3]", "value": 17.8, "unit": "mg"},
      {"measurement": "Activity", "setting": "[4]", "value": 451.6, "unit": "g"},
      {"measurement": "Activity", "setting": "[5]", "value": 552.06, "unit": "g"}
    ]},
    {"smiles": "COc1ccc(C(=O)c2ccc(OCC(=O)N3CCC(CCCC4CCN(C(=S)Nc5ccccc5Cl)CC4)CC3)cc2)c(OC)c1", "values": [
      {"measurement": "Activity", "setting": "[6]", "value": "Active"},
      {"measurement": "Activity", "setting": "[1]", "value": "Active"},
      {"measurement": "Activity", "setting": "[2]", "value": 134.79, "unit": "mg"},
      {"measurement": "Activity", "setting": "[3]", "value": 26.04, "unit": "mg"},
      {"measurement": "Activity", "setting": "[4]", "value": 623.25, "unit": "g"},
      {"measurement": "Activity", "setting": "[5]", "value": 748.38, "unit": "g"},
      {"measurement": "Activity", "setting": "[7]", "value": "Active"}
    ]}
  ]
}
